Source: ChEMBL document CHEMBL4665714 (Bioorg Med Chem Lett, 2020)
Calls of active or inactive are those of the source. No cut-off for these calls is given here.

Columns and labels:
[1] = tested on: ARPE-19; assay: Cytoprotective activity against human ARPE-19 cells assessed as reduction in all-trans-retinal induced cytotoxicity at 18 to 90 uM incubated for 6 hrs in presence of all-trans-retinal by CellTiter-Glo luminescent cell viability assay; assay type: functional, cell-based; conditions: dose microM 18-90, time 6.0 hrs
[2] = target: Retinoid isomerohydrolase (Bos taurus, UniProt Q28175); assay: (§1) Inhibition of RPE65 in bovine RPE microsomes assessed as reduction in 11-cis-retinol production using all-trans-retinol as substrate pre-incubated with enzyme for 5 mins followed by further incubation with all-trans-retinol for 1 hr by normal phase HPLC analysis; set-up: species or system Retina, Microsome
Sequence of Retinoid isomerohydrolase (Q28175 whole entry): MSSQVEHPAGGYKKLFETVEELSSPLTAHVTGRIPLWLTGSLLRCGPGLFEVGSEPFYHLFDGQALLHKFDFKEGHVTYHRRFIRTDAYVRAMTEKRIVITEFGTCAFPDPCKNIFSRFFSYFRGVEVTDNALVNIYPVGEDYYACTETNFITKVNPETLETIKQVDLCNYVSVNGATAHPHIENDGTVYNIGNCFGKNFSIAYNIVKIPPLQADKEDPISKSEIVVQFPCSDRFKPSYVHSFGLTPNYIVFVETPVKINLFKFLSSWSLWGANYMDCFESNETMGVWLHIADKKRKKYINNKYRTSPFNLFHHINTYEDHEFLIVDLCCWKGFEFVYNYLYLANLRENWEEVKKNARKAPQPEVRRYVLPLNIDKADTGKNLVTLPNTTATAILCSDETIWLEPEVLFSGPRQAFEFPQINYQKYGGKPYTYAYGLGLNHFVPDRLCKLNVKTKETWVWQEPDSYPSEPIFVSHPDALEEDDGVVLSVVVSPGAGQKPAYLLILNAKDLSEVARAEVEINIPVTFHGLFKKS
Outline: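 All-trans-retinol added to the enzyme mixture and incubated 1 h at 37 °C. Quenched with methanol and extracted into hexane. Inhibition taken from the fall in 11-cis-retinol production.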

[3] = tested on: ARPE-19; assay: Cytoprotective activity against human ARPE-19 cells assessed as reduction in all-trans-retinal induced cytotoxicity by measuring cell surveillance rate at 90 uM incubated for 6 hrs in presence of all-trans-retinal by CellTiter-Glo luminescent cell viability assay relative to control; assay type: functional
Outline: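 ARPE-19 (human RPE line) cells given test agent at 18, 45 or 90 μM together with all-trans-retinal 385 μM. Incubated 6 h at 37 °C, then viability read by CellTiter-Glo luminescence. Mean ±SE, n=3, t-test.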

[4] = target: Retinoid isomerohydrolase (Bos taurus) (UniProt Q28175); assay: as §1, with “Potency index, ratio of (R)-MB001 EC50 to test compound EC50 for inhibition” for “Inhibition”; conditions: Retina, Microsome, time 65.0 min
Sequence of Retinoid isomerohydrolase (Bos taurus) (Q28175 2-533 limits assumed): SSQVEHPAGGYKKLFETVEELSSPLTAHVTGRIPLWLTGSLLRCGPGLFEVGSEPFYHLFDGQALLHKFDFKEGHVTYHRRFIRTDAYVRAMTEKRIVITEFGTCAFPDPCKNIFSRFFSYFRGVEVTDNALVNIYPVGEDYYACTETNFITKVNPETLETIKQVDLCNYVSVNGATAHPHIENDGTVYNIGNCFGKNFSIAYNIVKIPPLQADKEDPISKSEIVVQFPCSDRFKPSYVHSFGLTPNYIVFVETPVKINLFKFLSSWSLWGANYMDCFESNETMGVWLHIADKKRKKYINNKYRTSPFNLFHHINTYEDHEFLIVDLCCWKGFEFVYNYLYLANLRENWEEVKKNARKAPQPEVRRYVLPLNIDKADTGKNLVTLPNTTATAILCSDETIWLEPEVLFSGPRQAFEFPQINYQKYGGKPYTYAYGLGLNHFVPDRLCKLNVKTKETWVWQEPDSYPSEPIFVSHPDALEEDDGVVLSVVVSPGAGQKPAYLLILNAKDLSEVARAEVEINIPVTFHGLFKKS

EC50 [2]	Ratio EC50 [4]	Compound	Activity [1]	Activity [3]
323 nM	–	CC1=C(COc2cccc([C@H](O)CCN)c2)C(C)(C)CCC1	Active	–
196 nM	–	NCCC(O)c1cccc(OCC(CCCF)CCCF)c1 (stereo in doubt; 14) [listing 1 of 2 here]	–	100%
–	2	NCCC(O)c1cccc(OCC(CCCF)CCCF)c1 (stereo in doubt; 14) [listing 2 of 2 here]	Active	–
–	2	NCCC(O)c1cccc(OCC(CCCF)CCCF)c1 (racemic) [listing 1 of 2 here]	Active	–
166 nM	–	NCCC(O)c1cccc(OCC(CCCF)CCCF)c1 (racemic) [listing 2 of 2 here]	–	–
